Experimental findings from ChEMBL document CHEMBL4834396, “Molecular Recognition and Imaging of Human Telomeric G-Quadruplex DNA in Live Cells: A Systematic Advancement of Thiazole Orange Scaffold To Enhance Binding Specificity and Inhibition of Gene Expression” (J Med Chem, 2021) are described below.

Structures are written as SMILES. Activity calls are given as the source filed them. No cut-off for these calls is given here.

The test system of data set [1] is Quadruplex DNA. The data set can be described thus: Binding affinity to telomeric Htg24 G-quadruplex DNA (unknown origin) assessed as equilibrium binding constant at 5 uM at 25 degreeC by […]. The class given is nucleic-acid assay. The gist of the method:
(§1)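 Fluorescence titration: ligand 5 μM in 10 mM Tris-HCl pH 7.4 with 60 mM KCl, nucleic acid added until saturation, 25 °C. Keq from nonlinear fit of F/F0 to an independent-site model.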

Data set [2] has as its system Quadruplex DNA. Description: Binding affinity to telomeric Telo21 G-quadruplex DNA (unknown origin) assessed as equilibrium binding constant at 5 uM at 25 degreeC by […]. The class given is nucleic-acid assay. The gist of the method: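 Fluorescence titration: ligand at 5 μM in 10 mM Tris-HCl, pH 7.4, with 60 mM KCl, 25 °C. DNA was added slowly until saturation. Keq was obtained by nonlinear fitting of F/F0 to an independent-site model.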

Data set [3] is described as follows: Water solubility of compound at 25 degreeC. The class given is physicochemical. In outline: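 Solubility in water measured at 25 °C.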
A further data set relates to DNA. Description: Binding affinity to ds26 DNA (unknown origin) assessed as equilibrium binding constant at 5 uM at 25 degreeC by […]. The class given is nucleic-acid assay. In outline: as §1
Data set [4] concerns Quadruplex DNA. Description: Binding affinity to c-myc promoter G-quadruplex DNA Pu22 (unknown origin) assessed as equilibrium binding constant at 5 uM at 25 degreeC by […]. The class given is nucleic-acid assay. The gist of the method:
as §1

In the next data set the test system is rRNA. The data set can be described thus: Binding affinity to rRNA (unknown origin) assessed as equilibrium binding constant at 5 uM at 25 degreeC […]. The class given is nucleic-acid assay. In outline: as §1
Data set [5] concerns Quadruplex DNA. Description: Binding affinity to telomeric Htg24 G-quadruplex DNA (unknown origin) assessed as emission wavelength at 480 to 483 nm at pH 7.4 by spectrophotometric method. The class given is nucleic-acid assay.
Another data set relates to U-87 MG. The data set can be described thus: Antiproliferative activity against human U87 cells assessed as reduction in cell viability […] by MTT assay. The class given is functional, cell-based, U-87MG ATCC.
Data set [6] has as its system Quadruplex DNA. The data set can be described thus: Stabilization of telomeric Htg24 G-quadruplex DNA (unknown origin) assessed as inhibition of DNA amplification at 20 uM by PCR analysis. The class given is nucleic-acid assay. In outline:
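Taq polymerase stop assay: Htg24 or its non-G4 mutant template (5 μM) with 2 μM of each oligomer, […] and ligand at 0–20 μM. Cycling was 94 °C for 5 min, then 30 cycles of 94/56/72 °C at 30 s each. Products were resolved on 15% PAGE and stained with SYBR Gold.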

A further data set concerns 16HBE14o-. Description: Cytotoxicity against human 16HBE14o- cells assessed as cell viability incubated for 48 hrs by MTT assay. The class given is cell-based. Particulars: 36 h, in the assay text read “36 hrs” for “48 hrs”. The gist of the method:
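Cells were plated and grown 48 h at 37 °C, 5% CO2, in DMEM with 10% FBS. They were then given graded ligand concentrations for 36 h and treated with MTT (5 mg/ml) for 4 h in the dark. Formazan was dissolved in DMSO and absorbance read at 577 nm. IC50 was taken from a sigmoidal dose–response fit; three independent experiments.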
On the technique in general: Formazan colour is commonly taken as a measure of viable cells.

The subject of data set [7] is HeLa. Description: Antiproliferative activity against human HeLa cells assessed as reduction in cell viability […] by MTT assay. The class given is functional, cell-based.
The next data set relates to MCF7. Description: Antiproliferative activity against human MCF7 cells assessed as reduction in cell viability […] by MTT assay. The class given is functional, cell-based.
Data set [8] concerns Quadruplex DNA. Description: Binding affinity to telomeric Htg24 G-quadruplex DNA (unknown origin) assessed as fluorescence quantum yield by fluorescence spectrophotometric method. The class given is nucleic-acid assay. In outline:
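Fluorescence quantum yield determined against fluorescein (Φ = 0.95) in 1% NaOH ethanol. Five increasing ligand concentrations added to fixed DNA, with absorbance and emission recorded for each.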

In data set [9] the test system is HeLa. Description: Downregulation of hTERT mRNA expression in human HeLa cells at 5 to 20 uM by qRT-PCR analysis. Particulars: dose 5-20 µM. The class given is functional, cell-based. The gist of the method: (§2)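 HeLa cells were treated with graded compound concentrations, then incubated 36 h. RNA was extracted with Trizol/chloroform, reverse transcribed and quantified by qRT-PCR. GAPDH served as internal control, with relative expression by the ΔΔCt method; three independent experiments, mean ± SD.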

Data set [10] concerns HeLa. The data set can be described thus: Downregulation of hTERC mRNA expression in human HeLa cells at 5 to 20 uM by qRT-PCR analysis. The conditions noted are these: dose 5-20 µM. The class given is functional, cell-based. In outline:
as §2
For orientation: In qPCR the cycle at which signal appears reflects the starting amount.

In the next data set the test system is PC-3. The data set can be described thus: Antiproliferative activity against human PC-3 cells assessed as reduction in cell viability […] by MTT assay. The class given is functional, cell-based.
The subject of data set [11] is Quadruplex DNA. The data set can be described thus: Binding affinity to telomeric Htg24 G-quadruplex DNA (unknown origin) assessed as stroke shift under at 480 to 483 nm at pH 7.4 by spectrophotometric method.
A further data set concerns HepG2. The data set can be described thus: Antiproliferative activity against human HepG2 cells assessed as reduction in cell viability […] by MTT assay. The class given is functional, cell-based.
Data set [12] has as its system HeLa. Description: Induction of cellular senescence in human HeLa cells assessed as positive SA-beta-Gal cells at 0.5 to 4 uM incubated for 18 days by inverted fluorescence microscopic analysis. The class given is functional, cell-based. Particulars: dose 0.5-4 µM, time 18.0 day. The gist of the method:
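HeLa cells were exposed to compound for 18 days, with drug-containing medium replaced every three days. Cells were then fixed 15 min at room temperature and stained for β-galactosidase at 37 °C overnight. Stained cells were examined under an inverted microscope.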

Data set [13] concerns Quadruplex DNA. The data set can be described thus: Displacement of 2-((E)-4-(Dimethylamino)styryl)-1-methyl-4-((Z)-(3-(3-morpholinopropyl)benzo[d]thiazol-2(3H)-ylidene)methyl)quinolin-1-ium iodide from telomeric Htg24 G4 quadruplex DNA in human U87 cells assessed as decrease in fluorescence intensity at 5 to 20 uM by competition binding assay. The conditions noted are these: dose 5-20 µM. The class given is cell-based. The gist of the method: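 Live U87 cells were stained with probe at 5 μM plus DAPI and co-treated with BRACO19 at 5, 10, 15 or 20 μM. Confocal imaging used excitation at 488 or 571 nm for the probe and 402 nm for DAPI. Nuclear spot intensity was compared across concentrations.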

By solubility is commonly meant how much of the substance goes into solution per volume. One may read the IC50 as the concentration at which inhibition is half-maximal.

Turning to `C[n+]1c(/C=C/c2ccc(N(c3ccccc3)c3ccccc3)cc2)cc(/C=C2\Sc3ccccc3N2CCCN2CCOCC2)c2ccccc21.[I-]`, the Kb with Quadruplex DNA [1] turned out to be 490000 M⁻¹; with Quadruplex DNA [2], 523000 M⁻¹; with DNA, 272000 M⁻¹; in the data set with Quadruplex DNA [4], 645000 M⁻¹. The same compound displayed a solubility in data set [3] of 70.7 µM.

`C[n+]1c(/C=C/c2ccc(C#N)cc2)cc(/C=C2\Sc3ccccc3N2CCCN2CCOCC2)c2ccccc21.[I-]`: the Kb in the data set on Quadruplex DNA [1] worked out at 505000 M⁻¹; with Quadruplex DNA [2], 722000 M⁻¹; with rRNA, 501000 M⁻¹; in the data set with DNA it was 379000 M⁻¹; in the data set with Quadruplex DNA [4], 443000 M⁻¹. Further, the concentration in solution in [3] (solubility) was 83 µM.

As for `CC1CCN(CCCN2/C(=C/c3cc(/C=C/c4ccc(N(C)C)cc4)[n+](C)c4ccccc34)Sc3ccccc32)CC1.[I-]`, the Activity in the data set with Quadruplex DNA [5] is 648 nm; in the data set with Quadruplex DNA [8], 0.317; in the data set on Quadruplex DNA [11] it was 165 nm. Further, the half-inhibitory concentration (IC50) in the data set on U-87 MG stood at 14.7 µM; in the data set on 16HBE14o-, 34.8 µM; in the data set on HeLa [7] it was 21.2 µM; in the data set on MCF7, 12.6 µM; with PC-3, 14.6 µM; in the data set with HepG2 it was 11 µM. Besides, the outcome in the data set on Quadruplex DNA [6], in the data set with HeLa [9] and in the data set on HeLa [10] was Active. Further, the solubility in data set [3] was found to be 105 µM. Moreover, the Kb in the data set on rRNA came out at 840000 M⁻¹.

With `CSc1ccc(/C=C/c2cc(/C=C3\Sc4ccccc4N3CCCN3CCC(C)CC3)c3ccccc3[n+]2C)cc1.[I-]`, the Kb in the data set on Quadruplex DNA [1] was 689000 M⁻¹; in the data set on Quadruplex DNA [2], 650000 M⁻¹; in the data set on rRNA it was 787000 M⁻¹; in the data set on DNA, 755000 M⁻¹; in the data set with Quadruplex DNA [4] it was 766000 M⁻¹. Moreover, the concentration in solution in data set [3] (solubility) was 98.4 µM.

With `CSc1ccc(/C=C/c2cc(/C=C3\Sc4ccccc4N3CCCN3CCOCC3)c3ccccc3[n+]2C)cc1.[I-]`, the IC50 in the data set on U-87 MG was found to be 96.8 µM; in the data set with 16HBE14o-, 58 µM; with HeLa [7], 90.3 µM; in the data set with MCF7 it was 105 µM; in the data set with PC-3, 91.1 µM; in the data set on HepG2 it was 96.5 µM. Besides, the result in the data set on Quadruplex DNA [6], in the data set on HeLa [9] and in the data set on HeLa [10] was inactive. Further, the Kb with Quadruplex DNA [1] is 325000 M⁻¹; in the data set on Quadruplex DNA [2] it was 301000 M⁻¹; in the data set with rRNA, 764000 M⁻¹; with DNA, 657000 M⁻¹; in the data set with Quadruplex DNA [4], 486000 M⁻¹. The solubility in data set [3] is 87.3 µM.

In the case of `CC1CCN(CCCN2/C(=C/c3cc(/C=C/c4ccc(C#N)cc4)[n+](C)c4ccccc34)Sc3ccccc32)CC1.[I-]`, the Kb with Quadruplex DNA [1] came out at 902000 M⁻¹; with Quadruplex DNA [2], 957000 M⁻¹; in the data set on rRNA it was 786000 M⁻¹; in the data set with Quadruplex DNA [4] it was 983000 M⁻¹. In addition, the solubility in data set [3] was found to be 82.7 µM.

As to `CC1CCN(CCCN2/C(=C/c3cc(/C=C/c4ccc(O)cc4)[n+](C)c4ccccc34)Sc3ccccc32)CC1.[I-]`, in data set [3], the concentration in solution (solubility) came to 147 µM. For the same compound, in the data set on Quadruplex DNA [4], the Kb worked out at 550000 M⁻¹.

With `C[n+]1c(/C=C/c2ccc(O)cc2)cc(/C=C2\Sc3ccccc3N2CCCN2CCOCC2)c2ccccc21.[I-]`, in the data set with Quadruplex DNA [2], the Kb was found to be 965000 M⁻¹. Moreover, the concentration in solution in data set [3] (solubility) came to 167 µM.

For `CC1CCN(CCCN2/C(=C/c3cc(/C=C/c4ccc(N(c5ccccc5)c5ccccc5)cc4)[n+](C)c4ccccc34)Sc3ccccc32)CC1.[I-]`, the Kb in the data set with Quadruplex DNA [1] is 722000 M⁻¹; with Quadruplex DNA [2] it was 785000 M⁻¹; in the data set with DNA it was 154000 M⁻¹; in the data set on Quadruplex DNA [4], 907000 M⁻¹. In data set [3], this compound displayed a solubility of 77.2 µM.

Consider `CN(C)c1ccc(Nc2c3ccc(NC(=O)CCN4CCCC4)cc3nc3cc(NC(=O)CCN4CCCC4)ccc23)cc1`, for which the outcome with Quadruplex DNA [6], with HeLa [12], in the data set with Quadruplex DNA [13], in the data set on HeLa [9] and with HeLa [10] was Active.
